The values that follow come from ChEMBL document CHEMBL4396897, “Potent 5-Cyano-6-phenyl-pyrimidin-Based Derivatives Targeting DCN1-UBE2M Interaction” (J Med Chem, 2019).

Structures are written as SMILES.

Assay [1] addresses T1, DCN1-like protein 1 (Homo sapiens, UniProt Q96GG9). Briefly: Binding affinity to N-terminal His6-tagged recombinant human DCN1 expressed in Escherichia coli BL21-AI assessed as reduction in DCN1-FAM-labelled N-terminal acetylated UBE2M (1 to 12 residues) protein-protein interaction after 30 mins by fluorescence polarization competitive binding assay.
Assay [2] deals with T1, DCN1-like protein 1. Briefly: Binding affinity to N-terminal GST tagged recombinant human DCN1 (58 to 259 residues) expressed in Escherichia coli BL21(DE3) assessed as reduction in DCN1-FAM-labelled N-terminal acetylated UBE2M (1 to 21 residues) protein-protein interaction after 30 mins by HTRF assay. For orientation: In TR-FRET formats the signal depends on donor and acceptor labels being close together.

For the next assay, the system named is KYSE-70 cell line. Briefly: Antiproliferative activity against human KYSE-70 after 72 hrs by MTT assay. To be noted: KYSE-70, 72 h. The class given is functional, cell-based. The method in brief: (§1)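 MTT viability assay: cells seeded at 2~5×10^3 per well, exposed to serial dilutions of compound for 72h, then MTT (5 mg/mL in PBS) added for 4h at 37°C. Formazan dissolved in DMSO and read at 490nm. IC50 reported as mean ± SD of three independent experiments.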

A further assay relates to PC-9. Briefly: Antiproliferative activity against human PC9 by MTT assay. The class given is functional, cell-based. The method in brief: as §1
On the technique in general: Tetrazolium dyes change colour on reduction, which living cells bring about.

A further assay relates to SMMC-7721. Briefly: Antiproliferative activity against human SMMC7721 after 72 hrs by MTT assay. The class given is functional, cell-based. To be noted: SMMC-7721, 72 h. The method in brief:
as §1

The next assay relates to PC-3. Briefly: Antiproliferative activity against human PC3 after 72 hrs by MTT assay. The class given is functional, cell-based. To be noted: PC-3, 72 h. Put shortly:
as §1

A further assay concerns MCF7. Briefly: Antiproliferative activity against human MCF7 after 72 hrs by MTT assay. Format: functional, cell-based. To be noted: MCF7, 72 h. Put shortly: as §1

T1 sequence (Q96GG9 whole entry, the tested form may be a part): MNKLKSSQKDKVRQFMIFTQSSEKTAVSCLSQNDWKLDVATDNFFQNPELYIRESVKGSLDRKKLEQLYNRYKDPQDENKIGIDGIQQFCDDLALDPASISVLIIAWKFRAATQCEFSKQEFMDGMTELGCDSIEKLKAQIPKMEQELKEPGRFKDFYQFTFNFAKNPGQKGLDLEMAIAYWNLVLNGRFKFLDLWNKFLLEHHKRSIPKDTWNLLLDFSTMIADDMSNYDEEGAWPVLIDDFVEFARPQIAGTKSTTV

With `C#CCSc1nc(Sc2nccs2)c(C#N)c(-c2ccc(Cl)cc2)n1`, the half-maximal inhibitory concentration (IC50) – broadly, the concentration needed to halve the response being measured – on DCN1-like protein 1 [1] was found to be 0.0366 µM; at DCN1-like protein 1 [2], 0.096 µM; in the assay on KYSE-70 cell line it was 5.35 µM; in the assay with PC-9, 4.13 µM; in the assay on SMMC-7721, 6.04 µM; in the assay with PC-3 it was 3.62 µM. In addition, in the assay with MCF7, the IC50 was 3.23 µM.
As to `C#CCSc1nc(Sc2nccs2)c(C#N)c(-c2cc(OC)c(OC)c(OC)c2)n1`, the IC50 at DCN1-like protein 1 [1] was 0.141 µM; on DCN1-like protein 1 [2] it was 0.077 µM.
As for `C#CCSc1nc(Sc2nnnn2C)c(C#N)c(-c2ccc(Cl)c(Cl)c2)n1`, the IC50 on DCN1-like protein 1 [1] is 0.943 µM; on DCN1-like protein 1 [2] it was 0.339 µM.
For `C#CCSc1nc(Sc2nnc(N)s2)c(C#N)c(-c2cc(OC)c(OC)c(OC)c2)n1` the same measures were 0.821 µM and 0.107 µM.
On the same counts, the results for `C#CCSc1nc(Sc2nnnn2C)c(C#N)c(-c2cccc(Cl)c2)n1` are 0.644 µM and 0.291 µM.
For the molecule `C#CCSc1nc(Sc2nnnn2CCN(C)C)c(C#N)c(-c2cc(OC)c(OC)c(OC)c2)n1`, the IC50 on DCN1-like protein 1 [1] turned out to be 0.591 µM; on DCN1-like protein 1 [2], 0.199 µM.
On the same counts, the results for `C#CCSc1nc(-c2cc(OC)c(OC)c(OC)c2)c(C#N)c(N2CCCCC2)n1` are more than 10 µM and more than 5 µM.
Regarding `C#CCSc1nc(Sc2nnnn2CCN(C)C)c(C#N)c(-c2ccc(Cl)cc2)n1`, the IC50 at DCN1-like protein 1 [1] worked out at 0.0635 µM; at DCN1-like protein 1 [2], 0.123 µM; with KYSE-70 cell line it was 6.56 µM; in the assay with PC-9 it was 5.3 µM; in the assay on SMMC-7721, 7.34 µM; in the assay with PC-3 it was 7.17 µM. The same molecule showed an IC50 in the assay on MCF7 of 6.18 µM.
In the case of `C#CCSc1nc(Sc2nnnn2C)c(C#N)c(-c2cc(OC)c(OC)c(OC)c2)n1`, the IC50 on DCN1-like protein 1 [1] came out at 0.36 µM; on DCN1-like protein 1 [2], 0.25 µM.
For `C#CCSc1nc(Sc2nnnn2CCN(C)C)c(C#N)c(-c2ccc(C)cc2)n1` the same measures were 0.109 µM and 0.12 µM.
For `C#CCSc1nc(Sc2nnc(C)s2)c(C#N)c(-c2cc(OC)c(OC)c(OC)c2)n1` the same measures were 0.153 µM and 0.134 µM.
On the same counts, the results for `C#CCSc1nc(Sc2nccs2)c(C#N)c(-c2ccc(Cl)c(Cl)c2)n1` are 0.063 µM and 0.112 µM.
`C#CCSc1nc(Sc2nnnn2CCN(C)C)c(C#N)c(-c2ccc(Cl)c(Cl)c2)n1`: the results for the IC50 at DCN1-like protein 1 [1] and at DCN1-like protein 1 [2] were 0.391 µM and 0.172 µM, respectively.
For the molecule `C#CCSc1nc(Sc2ccc(N)s2)c(C#N)c(-c2cc(OC)c(OC)c(OC)c2)n1`, the IC50 at DCN1-like protein 1 [1] is 0.196 µM; on DCN1-like protein 1 [2], 0.066 µM.
On the same counts, the results for `C#CCSc1nc(-c2cc(OC)c(OC)c(OC)c2)c(C#N)c(N2CCOCC2)n1` are more than 10 µM and more than 10 µM.
For `C#CCSc1nc(Nc2nnnn2C)c(C#N)c(-c2cc(OC)c(OC)c(OC)c2)n1` the same measures were more than 10 µM and more than 10 µM.
For `C#CCSc1nc(Sc2nnnn2C)c(C#N)c(-c2ccc(Cl)cc2)n1` the same measures were 0.0785 µM and 0.102 µM.
As to `C#CCSc1nc(Sc2nccs2)c(C#N)c(-c2cccc(Cl)c2)n1`, the IC50 amounted to 0.362 µM on DCN1-like protein 1 [1] and 0.14 µM at DCN1-like protein 1 [2].
Regarding `C#CCSc1nc(Sc2nc(C)c(C)s2)c(C#N)c(-c2cc(OC)c(OC)c(OC)c2)n1`, the IC50 at DCN1-like protein 1 [1] is more than 10 µM; at DCN1-like protein 1 [2], more than 10 µM; in the assay on KYSE-70 cell line it was more than 20 µM; in the assay on PC-9 it was more than 20 µM; in the assay on SMMC-7721 it was more than 20 µM; with PC-3 it was more than 20 µM. Besides, the IC50 in the assay on MCF7 was more than 20 µM.
Consider `C=CC(=O)Nc1ccccc1CN(C(=O)Nc1cccc(C(F)(F)F)c1)C1CCN(C(C)CCC)CC1` (stereo not given), for which the IC50 with KYSE-70 cell line came to 17.9 µM; in the assay on PC-9, 5.59 µM; in the assay on SMMC-7721, 16.2 µM; in the assay with PC-3 it was 25.3 µM; in the assay with MCF7, 10.2 µM.
With `CCCSc1nc(Sc2nccs2)c(C#N)c(-c2ccc(Cl)cc2)n1`, the IC50 on DCN1-like protein 1 [1] and on DCN1-like protein 1 [2] was more than 10 µM throughout.
Turning to `C#CCSc1nc(Sc2nnnn2C)c(C#N)c(-c2ccc(C(C)C)cc2)n1`, the IC50 is 1.09 µM on DCN1-like protein 1 [1] and 0.369 µM on DCN1-like protein 1 [2].
On the same counts, the results for `C#CCSc1nc(Nc2cccc(C(F)(F)F)c2)c(C#N)c(-c2cc(OC)c(OC)c(OC)c2)n1` are more than 10 µM and more than 10 µM.
For `C#CCSc1nc(Sc2nccn2C)c(C#N)c(-c2cc(OC)c(OC)c(OC)c2)n1` the same measures were more than 10 µM and more than 2.5 µM.
For `C#CCSc1nc(Sc2nccs2)c(C#N)c(-c2ccc3oc(=O)ccc3c2)n1` the same measures were 0.789 µM and 0.202 µM.
For `C#CCSc1nc(Sc2nnnn2CCN(C)C)c(C#N)c(-c2cccc(Cl)c2)n1`, the IC50 at DCN1-like protein 1 [1] turned out to be 0.106 µM; at DCN1-like protein 1 [2] it was 0.38 µM; in the assay with KYSE-70 cell line, 5.32 µM; in the assay on PC-9, 6.48 µM; in the assay with SMMC-7721, 8.64 µM; in the assay with PC-3 it was 3.54 µM. In addition, the IC50 with MCF7 turned out to be 4.12 µM.
Consider `C#CCSc1nc(Nc2ccc(OC)cc2)c(C#N)c(-c2cc(OC)c(OC)c(OC)c2)n1`, for which the IC50 on DCN1-like protein 1 [1] and on DCN1-like protein 1 [2] was more than 10 µM each time.
`C#CCSc1nc(Sc2nccs2)c(C#N)c(-c2ccc[nH]2)n1`: the IC50 on DCN1-like protein 1 [1] is more than 20 µM; on DCN1-like protein 1 [2], more than 10 µM; with KYSE-70 cell line, more than 20 µM; in the assay with PC-9, more than 20 µM; with SMMC-7721, more than 20 µM; in the assay on PC-3 it was more than 20 µM. Besides, the IC50 in the assay on MCF7 is more than 20 µM.
As to `C#CCSc1nc(Sc2nnnn2C)c(C#N)c(-c2ccc3oc(=O)ccc3c2)n1`, the IC50 came out at 1.25 µM on DCN1-like protein 1 [1] and 0.82 µM at DCN1-like protein 1 [2].
For `C#CCSc1nc(Sc2nnnn2C)c(C#N)c(-c2ccc[nH]2)n1` the same measures were more than 20 µM and more than 10 µM.
On the same counts, the results for `C#CCSc1nc(Sc2nnnn2CCN(C)C)c(C#N)c(-c2ccc3oc(=O)ccc3c2)n1` are 0.666 µM and 0.815 µM.
On the same counts, the results for `C#CCSc1nc(Sc2nnnn2C)c(C#N)c(-c2cccc(OC)c2)n1` are 3.15 µM and 1.02 µM.
In the case of `C#CCSc1nc(Sc2nc3ccccc3s2)c(C#N)c(-c2cc(OC)c(OC)c(OC)c2)n1`, the IC50 at DCN1-like protein 1 [1] was more than 10 µM; at DCN1-like protein 1 [2], more than 5 µM; with KYSE-70 cell line, more than 20 µM; in the assay on PC-9, more than 20 µM; in the assay on SMMC-7721, more than 20 µM; in the assay on PC-3 it was more than 20 µM. The molecule further registered an IC50 with MCF7 of more than 20 µM.
Turning to `C=CCSc1nc(Sc2nccs2)c(C#N)c(-c2ccc(Cl)cc2)n1`, the IC50 on DCN1-like protein 1 [1] and on DCN1-like protein 1 [2] was more than 10 µM throughout.
As for `C#CCSc1nc(Sc2nccs2)c(C#N)c(-c2ccncc2)n1`, the IC50 turned out to be 1.48 µM at DCN1-like protein 1 [1] and 1.06 µM on DCN1-like protein 1 [2].
On the same counts, the results for `C#CCSc1nc(Sc2nnnn2C)c(C#N)c(-c2cccs2)n1` are more than 20 µM and more than 10 µM.
For `C#CCSc1nc(-c2cc(OC)c(OC)c(OC)c2)c(C#N)c(N2CCNCC2)n1` the same measures were more than 10 µM and more than 5 µM.
On the same counts, the results for `C#CCSc1nc(Sc2nnnn2C)c(C#N)c(-c2c[nH]c3ccccc23)n1` are more than 20 µM and more than 10 µM.
Consider `C#CCSc1nc(Sc2nnnn2C)c(C#N)c(-c2ccccc2)n1`, for which the IC50 on DCN1-like protein 1 [1] and on DCN1-like protein 1 [2] was more than 20 µM each time.
Take `N#Cc1c(Sc2nccs2)nc(SCc2cn(Cc3ccccc3)nn2)nc1-c1ccc(Cl)cc1`: the IC50 on DCN1-like protein 1 [1] and at DCN1-like protein 1 [2] was more than 10 µM each time.
As for `C#CCSc1nc(-c2cc(OC)c(OC)c(OC)c2)c(C#N)c(N2CCSCC2)n1`, the results for the IC50 on DCN1-like protein 1 [1] and on DCN1-like protein 1 [2] were more than 10 µM and more than 5 µM, respectively.
